{"source": "paper PMC6387783", "about": "(Chemistry & biodiversity, 2018)", "key": {"MCF-7 cells": {"system": "MCF-7 cells", "format": "cell-based, human", "details": "peptide 2 μM with R18 1 μM vs peptide alone, HBSS, 10 min, 37 °C", "method_in_brief": "(§1)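 Cells are seeded in μ-slide wells at 20% confluency (HEK293 in poly-L-lysine-coated wells) and grown 24 h, then washed with HBSS (Ca/Mg). Test peptide at 2 μM in HBSS, alone or with R18 1 μM, 10 min, 37 °C, dark; negative control R18 only. Cells washed five times, then live spinning-disk confocal imaging at 37 °C (FAM ex 488 nm, em 525/50 nm). Single-cell intensities background-corrected and normalized to control mean; 30 cells/condition; Kruskal–Wallis test.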"}, "mice": {"system": "mice", "details": "intravenous (tail-vein injection), ref [1]; cited from earlier work"}, "HEK293 cells": {"system": "HEK293 cells", "format": "cell-based, human", "details": "peptide 2 μM with R18 1 μM vs peptide alone, HBSS, 10 min, 37 °C", "method_in_brief": "as §1"}}}
{"substance": "FAM-octaarginine amide [compound 1]", "values": [{"measurement": "effect of membrane dye R18 on peptide permeation", "setting": "MCF-7 cells", "result": "significantly intensified permeation"}, {"measurement": "toxicity", "setting": "mice", "result": "highly toxic"}, {"measurement": "effect of membrane dye R18 on peptide permeation", "setting": "HEK293 cells", "result": "significantly intensified permeation"}]}
